Results taken from ChEMBL document CHEMBL5257094, “Synthesis and analysis of novel catecholic ligands as inhibitors of catechol-O-methyltransferase” (Bioorg Med Chem Lett, 2023).
Activity calls are given as the source filed them. No cut-off for these calls is given here.

Key:
[1] = target: T1, Catechol O-methyltransferase (Homo sapiens) (UniProt P21964); test: Inhibition of S-COMT (unknown origin) assessed as scopoletin formation by measuring fluorescence using 6,7-dihydroxycoumarin as substrate at 100 uM and measured for 60 mins by fluorescence based microplate reader assay
T1 sequence (whole entry): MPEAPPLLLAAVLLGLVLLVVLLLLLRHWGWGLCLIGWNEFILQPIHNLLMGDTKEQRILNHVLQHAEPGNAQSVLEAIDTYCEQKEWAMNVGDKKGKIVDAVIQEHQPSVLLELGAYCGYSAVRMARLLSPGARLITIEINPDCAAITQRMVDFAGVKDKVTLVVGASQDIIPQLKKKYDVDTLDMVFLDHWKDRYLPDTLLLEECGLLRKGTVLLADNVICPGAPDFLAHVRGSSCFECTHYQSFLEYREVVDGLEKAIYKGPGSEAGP
How it was run: (§1)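 Soluble COMT (S-COMT) activity was run at 37 °C and pH 7.4. The substrate was aesculetin (6,7-dihydroxycoumarin) at 6 μM, which methylation converts to fluorescent scopoletin. Fluorescence was read over 60 min. Test catechols were added at 10 μM or 100 μM. Each was assayed at least in triplicate, and the signal was normalized to the no-inhibitor aesculetin fluorescence.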

[2] = Stability of compound in phosphate buffer at 7.4 assessed as drug degradation incubated for 1 hr by HPLC analysis; assay type: physicochemical; settings: for Stability: buffer, pH 7.4, 1 h; for degraded at 1 h: phosphate buffer, pH 7.4, read-out: Drug degradation
How it was run: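 Compounds were incubated at assay conditions, 37 °C in phosphate buffer at pH 7.4, for 1 hour. Degradation was then assessed by HPLC analysis.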

[3] = target: T1, Catechol O-methyltransferase (Homo sapiens); test: Inhibition of S-COMT (unknown origin) assessed as scopoletin formation by measuring fluorescence using 6,7-dihydroxycoumarin as substrate at 10 uM and measured for 60 mins by fluorescence based microplate reader assay; how it was run: as §1
[4] = Dissociation constant, pKa of compound pH 3.01 to 12.36 at 0.2 mM by spectroscopic analysis; assay type: physicochemical
How it was run: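 Five-buffer series in which CHES replaced Borax over pH 8.2–10.8, with KCl buffers added to widen the range. Compound dissolved in each buffer across pH 3.01–12.36 to a final 0.2 mM. Absorbance was read, normalized, and fitted to give the first and, where determinable, second catechol hydroxyl pKa.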

| SMILES | inhibition [1] | Stability [2] | inhibition [3] | pKa at 200 µM [4] | degraded at 1 h [2] |
| --- | --- | --- | --- | --- | --- |
| NCCc1cc(O)c(O)cc1C(=O)O | inactive | Stable | inactive |  |  |
| N#CCCc1cc(O)c(O)cc1[N+](=O)[O-] | Active | Stable | inactive |  |  |
| NCCc1cc(O)c(O)cc1[N+](=O)[O-] | 50% | Stable | inactive | 6.33 |  |
| NCCc1cc(O)c(O)cc1O [OXIDOPAMINE] | Active |  | inactive |  | > 40% |
| NCCc1cc(O)c(O)cc1Br | inactive | Stable | inactive |  |  |
| N#CCCc1ccc(O)c(O)c1 | Active | Unstable | inactive |  |  |
| N#Cc1cc(O)c(O)cc1CCN | 30% | Stable | inactive |  |  |
| NCCc1ccc(O)c(O)c1 [DOPAMINE] |  | Stable |  | 8.66 |  |
| N#Cc1ccc(O)c(O)c1 | Active | Stable | inactive | 7.45 |  |
| N#CCc1ccc(O)c(O)c1 | Active | Stable | inactive | 9.6 |  |
| Oc1cc2c(cc1O)CNCC2 | inactive | Unstable | inactive |  |  |
| N#CCc1cc(O)c(O)cc1[N+](=O)[O-] | Active |  | Active | 6.23 | < 5% |
